Laboratory results taken from ChEMBL document CHEMBL1158126, “Sodwanone and yardenone triterpenes from a South African species of the marine sponge Axinella inhibit hypoxia-inducible factor-1 (HIF-1) activation in both breast and prostate tumor cells” (J Nat Prod, 2006).

Assays:
DU-145 = assay: Cytotoxicity against human DU145 cells after 48 hrs by neutral red assay; type: functional, cell-based; conditions: DU-145, 48 h
Outline: (§1)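 Cells kept in DMEM/F12 with 10% FBS and antibiotics at 37° C, 5% CO2:95% air. Plated at 30,000 cells/well and grown 24 h. Compounds diluted in serum-free DMEM/F12 and added (n = 3). Incubated 48 h at 37° C under normoxia. Viability read by neutral red at OD540. % inhibition = 1 - OD540(treated)/OD540(control). Highest concentration tested 30 μM.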

PC-3 = assay: Cytotoxicity against human PC-3 cells after 48 hrs by neutral red assay; type: functional, cell-based; conditions: PC-3, 48 h; outline: as §1
T47D = assay: Cytotoxicity against human T47D cells after 48 hrs by neutral red assay; type: functional, cell-based; outline: as §1
[1] = target: T1, Hypoxia inducible factors; HIF-1-alpha, HIF-2-alpha (Homo sapiens, UniProt Q16665+Q99814); assay: Inhibition of hypoxia-induced HIF1 activation in human PC3 cells by reporter gene assay; type: cell-based; conditions: pc-3
Outline: (§2)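 Luciferase reporter cells (T47D or PC-3) transfected, treated with compound and exposed to hypoxia (1% O2:5% CO2:94% N2). Normoxic comparison at 5% CO2:95% air. Compounds from 10 mM isopropanol stocks, tested up to 30 μM. Luciferase activity measured.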

[2] = target: T1, Hypoxia inducible factors; HIF-1-alpha, HIF-2-alpha; assay: Inhibition of 1,10 phenanthroline-induced HIF1 activation in human T47D cells by reporter gene assay; type: cell-based
Outline: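 Transfected T47D luciferase reporter cells. HIF-1 induced with the hypoxia mimetic 1,10-phenanthroline at 10 μM. Compounds from 10 mM isopropanol stocks, tested up to 30 μM. HIF-1 activity read as luciferase activity.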

[3] = target: T1, Hypoxia inducible factors; HIF-1-alpha, HIF-2-alpha; assay: Inhibition of hypoxia-induced HIF1 activation in human T47D cells by reporter gene assay; type: cell-based; outline: as §2
MDA-MB-231 = assay: Cytotoxicity against human MDA-MB-231 cells after 48 hrs by neutral red assay; type: functional, cell-based; conditions: MDA-MB-231, 48 h; outline: as §1

| SMILES | IC50 (DU-145) [µM] | IC50 (PC-3) [µM] | IC50 (T47D) [µM] | IC50 [1] [µM] | IC50 [2] [µM] | IC50 [3] [µM] | IC50 (MDA-MB-231) [µM] |
| --- | --- | --- | --- | --- | --- | --- | --- |
| CC1=C(CC[C@@H]2[C@H](C)CC[C@@H]3OC(C)(C)C(=O)CC[C@]32C)[C@@]2(C)CCC(=O)C(C)(C)C2=C(O)C1=O [SODWANONE B] | > 30 | > 30 | > 30 | > 30 | > 30 | > 30 | > 30 |
| C=C1CC[C@@H]2OC(C)(C)[C@H](O)CC[C@@]2(C)[C@@H]1CC[C@]1(O)[C@@H](C)CC[C@@H]2OC(C)(C)C(=O)CC[C@]21C | > 30 | > 30 | > 30 | > 30 | > 30 | 25 | > 30 |
| CC1=C(CCC2=C(C)CC[C@@H]3OC(C)(C)[C@H](O)CC[C@@]23C)[C@]2(C)CCC(=O)C(C)(C)O[C@H]2CC1 [SODWANONE T] | > 30 | > 30 | > 30 | > 30 | 20 | 20 | > 30 |
| C=C1CC[C@@H]2OC(C)(C)[C@H](OC(C)=O)CC[C@@]2(C)[C@@H]1CC[C@]1(O)[C@@H](C)CC[C@@H]2OC(C)(C)C(=O)CC[C@]21C | > 30 | > 30 | 22 | > 30 | > 30 | 20 | > 30 |
| CC1=C(CCC23CCC(=O)C(C)(C)C2=C(O)C(=O)C(C)=C3C)[C@]2(C)CCC(=O)C(C)(C)O[C@H]2CC1 (stereo partly drawn) [SODWANONE U] | > 30 | > 30 | > 30 | > 30 | > 30 | > 30 | > 30 |
| C[C@H]1CC[C@@H]2OC(C)(C)C(=O)CC[C@@]2(C)[C@@]12O[C@H]([C@@]1(C)CC[C@@H]3OC(C)(C)C(=O)CC[C@]31C)C[C@H]2O | > 30 | > 30 | > 30 | > 30 | > 30 | > 30 | > 30 |
| CC1=C(CCC2=C(C)C(=O)C(O)=C3C(C)(C)C(=O)CC[C@]23C)[C@]2(C)CCC(=O)C(C)(C)O[C@H]2CC1 [10,11-DIHYDROSODWANONE B] | > 30 | > 30 | > 30 | > 30 | 30 | 20 | > 30 |
| C[C@H]1CC[C@@H]2OC(C)(C)[C@@H](O)CC=C2[C@@]1(C)CC[C@]1(C)[C@@H](C)CC[C@@H]2OC(C)(C)[C@@]3(O)CC[C@]21O3 [SODWANONE V] | > 30 | > 30 | > 30 | 15 | 15 | 15 | 23 |
| CC(C)C(=O)CC[C@@]1(C)[C@@H]2CC[C@H](C)[C@@]1(CC[C@@]1(C)C3=CC[C@@H](O)C(C)(C)O[C@@H]3CC[C@H]1C)O2 [SODWANONE W] | > 30 | > 30 | > 30 | – | – | > 30 | > 30 |
| C[C@H]1CC[C@@H]2OC(C)(C)C(=O)CC[C@@]2(C)[C@]12CC[C@@H]([C@@]1(C)CC[C@@H]3OC(C)(C)C(=O)CC[C@]31C)O2 [YARDENONE] | > 30 | > 30 | > 30 | – | – | > 30 | > 30 |
| CC1=C(CC[C@H]2[C@]3(C)CCC(=O)C(C)(C)O[C@H]3CC[C@]2(C)O)[C@@]2(C)CCC(=O)C(C)(C)C2=C(O)C1=O [SODWANONE A] | > 30 | > 30 | > 30 | > 30 | > 30 | 20 | > 30 |
